Laboratory results from the EternaBench riboswitch data.

Test system: MS2 coat protein
Assay: apparent Kd, MS2 coat protein; higher = weaker binding; RNA-MaP array; FMN 200 µM where present
Summary of the method: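 Designs were transcribed by stalled E. coli RNA polymerase on Illumina sequencing-chip clusters. They were titrated with SNAP-549-labelled MS2 coat protein from 0.7 or 1.5 nM, doubling to 3 µM, in 100 mM Tris-HCl pH 7.5, 80 mM KCl, 4 mM MgCl2, BSA, DTT, yeast tRNA and Tween-20, without and then with constant ligand. The apparent Kd is the median of filtered per-cluster fits after normalisation of green signal to red-channel RNA signal and control-cluster median Fmax.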

[1] = designed as: OFF switch for flavin mononucleotide, no ligand
[2] = ligand present: flavin mononucleotide, designed as: OFF switch for flavin mononucleotide
[3] = designed as: ON switch for flavin mononucleotide, no ligand
[4] = ligand present: flavin mononucleotide, designed as: ON switch for flavin mononucleotide

## CGUUGGUCAGGAUAUGGUGGGCUGGUCGCGCGGCCGGGUGGCUAGAAGGGACAUGAGGAUCACCCAUGUACGGC
[1]
  apparent Kd: 21.5 nM
[2]
  apparent Kd: 40.5 nM

## CGUUUAUUUAUGGGUUUAGAUUAUGAGGAUAUCAUUUUUUUAUACAUGAGGAUCACCCAUGUUACUGAGAAGGCAUAAUUAACG
[3]
  apparent Kd: 16.4 nM
[4]
  apparent Kd: 7.09 nM

## CUAAUGUGAGGAUAUGGUGUUGAUCACAGGAAGGAGAUUCUCCAGAAGGCACAUGAGGAUCACCCAUGUAGUGA
[1]
  apparent Kd: 163 nM
[2]
  apparent Kd: 142 nM

## CUAUAGAUAUCAGGAUAUCUAUUUCCAACAUGAGGAUCACCCAUGUUGAGGAUCACCCAUGUAAAGGAGAAGGGAUAUCUAUAG
[3]
  apparent Kd: 69.1 nM
[4]
  apparent Kd: 16.4 nM

## CUAUAUAUAUGAGGAUAUCUAUAUCCAACAUGAGGAUCACCCAUGUUGAGGAUCACCCAUGUAAAGGAGAAGGCAUAUAUAUAG
[3]
  apparent Kd: 43.2 nM
[4]
  apparent Kd: 14.9 nM

## CUAUCGAGGUAACUCGCUAUCACACCAGAAGGGACGGAGGCACAUGAGGAUCACCCAUGUCCUAGUCAGGAUAUGGGUGAGUAG
[3]
  apparent Kd: 17.6 nM
[4]
  apparent Kd: 5.07 nM

## CUAUGAACGAUAGGAUAUACUGAGGUUGAGUGGGUAGAAGGAUCGAUAGUGUAGAAGACAUGAGGAUCACCCAUGUUAUGGAUU
[3]
  apparent Kd: 505 nM
[4]
  apparent Kd: 318 nM

## CUAUGAAGAAUAGGAUAUUCGAUCAAAAGGAUAGAAGAAGGGUUACAUGAGGAUCACCCAUGUAUGCACAUGAGGAUCCCUUAG
[1]
  apparent Kd: 188 nM
[2]
  apparent Kd: 196 nM

## CUAUUACGAGGAUAUGAUUUAAAUAACAUGAGGAUCACCCAUGUUUUUACGUUAUUAUGUUCAGAAGGCGUAUUGU
[1]
  apparent Kd: 26.5 nM
[2]
  apparent Kd: 19.4 nM

## CUAUUAUUGAUCCAUUUUUUCAACAUGAGGAUCACCCAUGUGCAGGAUAUCGUGAUUAUUAUCAACGAGAAGGGCAGAUUCACG
[1]
  apparent Kd: 59.3 nM
[2]
  apparent Kd: 178 nM

## CUCAUGAGAGGAUAUACAUGAGGAUCACCCAUGUGGUCAUCUCCUCGGGCUCCAUUACGUAGAAGGCUCAUUUG
[1]
  apparent Kd: 41.4 nM
[2]
  apparent Kd: 88.4 nM

## CUCAUGUAAGGAUAUCAGUAGUAAAAAAAUAAAAUUACUACUGAGAAGGUACAUGAGGAUCACCCAUGUCCUGG
[1]
  apparent Kd: 33.3 nM
[2]
  apparent Kd: 17.9 nM

## CUCAUGUGAGGAUAUGUGAUCUGCUUUCUGUGUAGAUGAUCACAGAAGGCACAUGAGGAUCACCCAUGUAGAUC
[1]
  apparent Kd: 70.5 nM
[2]
  apparent Kd: 29.6 nM

## CUCCCGAUCACAGGAUAUGCACAUACAAUUAAGGCAGAAGGGUGAUAGUCGGCCGGACAUGAGGAUCACCCAUGUGCAAGGAUA
[3]
  apparent Kd: 285 nM
[4]
  apparent Kd: 85.2 nM

## CUCGCAGUAAUAGGAUAUCCACAUCCGUGGCCUGUGUGUGACUUAACAUGAGGAUCACCCAUGUUGGAGAAGGAUUACUCAAUA
[1]
  apparent Kd: 728 nM
[2]
  apparent Kd: 178 nM

## CUCGGACAUGAGGAUCACCCAUGUGAGGAUAUGGUGCUAUCGUCAUUAGACGAUUGCGUUAGAAGGCAUAUUUU
[1]
  apparent Kd: 28.7 nM
[2]
  apparent Kd: 27.1 nM

## CUCGGCGAGGGAGGAUAUCCCUAUGAGGCGGUGCAGCUCGGGAACAUGAGGAUCACCCAUGUAGCGGAGAAGGCCCAUACGCCU
[1]
  apparent Kd: 9.59 nM
[2]
  apparent Kd: 34.5 nM

## CUCGUGUCAGGAUAUGGAAGGCCGUUUGAUUAACGAGGGUACUAGAAGGGACAUGAGGAUCACCCAUGUAAAAA
[1]
  apparent Kd: 37.7 nM
[2]
  apparent Kd: 57.6 nM

## CUCGUGUUAGGAUAUCGUGGCUGGGCUGGGACGUCCGAUCGCGAGAAGGGACAUGAGGAUCACCCAUGUAAAAC
[1]
  apparent Kd: 36.7 nM
[2]
  apparent Kd: 86 nM

## CUCUCUGAUCGAGGAUAUCGAGCUUCCGCCCUUCGAGAAGGCGACAUGAGGAUCACCCAUGUAAGGAGGACACUCACUCACACG
[1]
  apparent Kd: 26.4 nM
[2]
  apparent Kd: 22.5 nM

## CUCUUGGCAGGAUAUGCUCUCUUAGACAUGAGGAUCACCCAUGUGCUCAUUCCUUCUUUUGCAGAAGGGCCUUAAC
[1]
  apparent Kd: 71.4 nM
[2]
  apparent Kd: 52.3 nM

## CUCUUGGCAGGAUAUGCUCUUUUAGACAUGAGGAUCACCCAUGUGCUCAUUCCUUCUUUUGCAGAAGGGCCUUAAC
[1]
  apparent Kd: 73 nM
[2]
  apparent Kd: 54.7 nM

## CUCUUGUCAGGAUAUUAUGGACGAUAGCAGGACUACGUCAGUGAGAAGGGACAUGAGGAUCACCCAUGUAAAAU
[1]
  apparent Kd: 82 nM
[2]
  apparent Kd: 67.2 nM

## CUCUUGUGAGGAUAUGCUGCUCGUCACGAAAGUGAUGAGUAGCAGAAGGCACAUGAGGAUCACCCAUGUAAAUA
[1]
  apparent Kd: 93.7 nM
[2]
  apparent Kd: 21.7 nM

## CUCUUGUUAGGAUAUCAAACUGGCAGCGGAGCUGGCAGAAGUGAGAAGGGACAUGAGGAUCACCCAUGUAAGAA
[1]
  apparent Kd: 69.2 nM
[2]
  apparent Kd: 228 nM

## CUGAAGAUAUCAGGAUAUCUAUUUCCUACAUGAGGAUCACCCAUGUAGGUGAUCAGCCAAGUAAAGGAGAAGGGAUAUCUUUAG
[3]
  apparent Kd: 32.3 nM
[4]
  apparent Kd: 9.78 nM

## CUGACAGCGCAGAAGGGAGAUCCUACAUGAGGAUCACCCAUGUGGGCUCUCAGGAUAUGCACGUGUAUACCGAAAGUGGUAUUG
[3]
  apparent Kd: 13.4 nM
[4]
  apparent Kd: 5.99 nM

## CUGAUUUGCUAGAAGGGUGACAUGAGGAUCACCCAUGUGCGGGCAGACCUAUCUUCAUGCCCGCCACAGGAUAUAGCAAUUCGC
[3]
  apparent Kd: 38.3 nM
[4]
  apparent Kd: 48.2 nM

## CUGCCGUAGGAGAAGGACGGCGGGUUAUUUUUUUACAUGAGGAUCACCCAUGUAGGAUAUCCUACGUCAGGCAACCUACUACAG
[1]
  apparent Kd: 6.36 nM
[2]
  apparent Kd: 9.54 nM

## CUGGUUAGUCAGGAUAUCGUGUGGGUAAUUGUACGAGAAGGGACGACAUGAGGAUCACCCAUGUGGUCUUUGGG
[1]
  apparent Kd: 24.8 nM
[2]
  apparent Kd: 56.2 nM

## CUGUGACGGAUCCAGAAUUACAACAUGAGGAUCACCCAUGUACAGGAUAUAGGGUUGAUAGGCGCCUAGAAGGGUAUGAUCACG
[1]
  apparent Kd: 156 nM
[2]
  apparent Kd: 177 nM

## CUGUGACGGUGCGCAAGUGGACGGAGAAGGGUCACAUGAGGAUCACCCAUGUGGGCCUGCUAUUGACAGGAUAUCCGUUCGUAC
[1]
  apparent Kd: 5.94 nM
[2]
  apparent Kd: 6.46 nM

## CUGUUAUAGGUCCAGAAUUACAACAUGAGGAUCACCCAUGUGCAGGAUAUCGGGUUGAUAGGCGACGAGAAGGGCAUAGUCACG
[1]
  apparent Kd: 76.5 nM
[2]
  apparent Kd: 79.2 nM

## CUGUUAUAGGUCCAUUUUUACAACAUGAGGAUCACCCAUGUGCAGGAUAUCGUGUUAAUUUUCAUCGAGAAGGGCAUAGUCACG
[1]
  apparent Kd: 31.5 nM
[2]
  apparent Kd: 61.2 nM

## CUGUUCACCAGUGGGCGACCACAUGAGGAUCACCCAUGUAGGGAGGAUAUGCCCGCGCAGCUGUAGCAGAAGGCCCUGCAAAUC
[1]
  apparent Kd: 21.2 nM
[2]
  apparent Kd: 125 nM

## CUGUUGUGGUACUGCAUGGCUUGGAGAGAAGGGUGAUUCACAUGAGGAUCACCCAUGUAGGACUUACAGGAUAUUUCCGGGUCU
[3]
  apparent Kd: 62.6 nM
[4]
  apparent Kd: 100 nM

## CUGUUUUUCGCAGGAUAUGCUCCUCCUUUAUUUGCAGAAGGGCGUUAAACAUGAGGAUCACCCAUGUAUGGUAAUGACUUUUUC
[1]
  apparent Kd: 20.6 nM
[2]
  apparent Kd: 67.8 nM

## CUUAGACAUGAGGAUCACCCAUGUGAGGAUAUGAUGCAGCAGUGGUCUACGCUGUGCAUCAGAAGGCACAUGUG
[1]
  apparent Kd: 80.7 nM
[2]
  apparent Kd: 14.2 nM

## CUUAUGUCAGGAUAUCAGUAGUAAAAAAAAAAAAUUACUACUGAGAAGGGACAUGAGGAUCACCCAUGUCCAUU
[1]
  apparent Kd: 30.9 nM
[2]
  apparent Kd: 31.2 nM

## CUUAUUUUCGAAGGAUAUGGAUACAUGAGGAUCACCCAUGUAUAAAAUGAGAUCUAUUAUAUGAUCCAGAAGGUCGUUGUUUAU
[1]
  apparent Kd: 33.4 nM
[2]
  apparent Kd: 59.2 nM

## CUUCGUAUAGAGGAUAUAGGAUACUGCGGUGUCCUAGAAGGCUGUACAUGAGGAUCACCCAUGUACUUCAGAUC
[1]
  apparent Kd: 12.6 nM
[2]
  apparent Kd: 17.9 nM

## CUUCGUAUAGAGGAUAUAGGUUACCUCGGUAUCCUAGAAGGCUGUACAUGAGGAUCACCCAUGUACUUCAGAUC
[1]
  apparent Kd: 12.4 nM
[2]
  apparent Kd: 14.5 nM

## CUUCUGUCAGGAUAUGCGAAUCACCACUGGGUCAGCGGUGAGCAGAAGGGACAUGAGGAUCACCCAUGUAAAGU
[1]
  apparent Kd: 40.5 nM
[2]
  apparent Kd: 171 nM

## CUUUAAGUCGAGAAGGACAUGAGGAUCACCCAUGUAGGAUAUCGAUUAGCUUACAACCCGAGCCGCAUUGGUAUGACUGGUGGG
[3]
  apparent Kd: 12.9 nM
[4]
  apparent Kd: 6.23 nM

## CUUUAGUGAGGAUAUGUGGCUUCGAUCGUGAGAUCGAGGCUACAGAAGGCACAUGAGGAUCACCCAUGUUCCUA
[1]
  apparent Kd: 16.6 nM
[2]
  apparent Kd: 59.4 nM

## CUUUAGUGAGGAUAUGUGGCUUCGAUCGUGAGAUCGAGGCUACAGAAGGCACAUGAGGAUCACCCAUGUUCCUU
[1]
  apparent Kd: 14.5 nM
[2]
  apparent Kd: 32.9 nM

## CUUUAUGUUGAGGAUAUGCACCAGCUCACUGACGCAGAAGGCGACACAUGAGGAUCACCCAUGUCAGUUCGCGU
[1]
  apparent Kd: 17.6 nM
[2]
  apparent Kd: 17.8 nM

## CUUUCGUGAGGAUAUGAGGCUUCGAUCGUGAGAUCGAGGCUACAGAAGGCACAUGAGGAUCACCCAUGUUCCUC
[1]
  apparent Kd: 30.9 nM
[2]
  apparent Kd: 392 nM

## CUUUUGUGAGGAUAUCAGUAGUAAAGAAAUAAAAUUACUACUGAGAAGGCACAUGAGGAUCACCCAUGUUCCUC
[1]
  apparent Kd: 36.2 nM
[2]
  apparent Kd: 192 nM

## CUUUUGUGAGGAUAUCAGUAGUAAUACAAUAGUAUUACUACUGAGAAGGCACAUGAGGAUCACCCAUGUUCCUU
[1]
  apparent Kd: 16 nM
[2]
  apparent Kd: 29.5 nM

## CUUUUGUGAGGAUAUCAUUAGUAAAUAAAUAAAAUUACUACUGAGAAGGCACAUGAGGAUCACCCAUGUUCCUC
[1]
  apparent Kd: 33.9 nM
[2]
  apparent Kd: 159 nM

## CUUUUGUGAGGAUAUUAGUAGUAAAUAAAUAAAAUUACUACUGAGAAGGCACAUGAGGAUCACCCAUGUUCCUU
[1]
  apparent Kd: 12.6 nM
[2]
  apparent Kd: 38 nM

## GAAAACGCAGAGGAUAUUUCAGAUCCUAGCUGCAAAGAAGGCUGCACAUGAGGAUCACCCAUGUGGUCCUGAAG
[1]
  apparent Kd: 65.1 nM
[2]
  apparent Kd: 155 nM

## GAAAUACAUGAGGAUCACCCAUGUAAGGAUAUGCUAGCGGUCGGCUGACUGACUGCUAGCAGAAGGUACAUGAU
[1]
  apparent Kd: 80.9 nM
[2]
  apparent Kd: 108 nM

## GAACGAUUGCCUACAUGAGGAUCACCCAUGUGGCUGACAAGCAGAAGGGCGGGUUUCAUUCUCCCGUAGGAUAUGCGCGUUCCA
[3]
  apparent Kd: 6.89 nM
[4]
  apparent Kd: 5.14 nM

## GAAGAUAUAGGAUAUACAUGAGGAUCACCCAUGUGAGUACGCAAGGCUAGAUCGCUUUGUAGAAGGAUAUACCG
[1]
  apparent Kd: 38.5 nM
[2]
  apparent Kd: 40.8 nM
